# Assay outcomes as filed in PubChem.
# An excerpt weighted towards active compounds, which were near 2.9% of everything screened.
# KLK7 zymogen act: proKLK7 zymogen activators, primary screen, biochemical, fluorescence intensity; purified proKLK7, EDANS-DABCYL substrate fluorescence; 100% is mature enzyme control, 0% vehicle; 370,000 tested, 0.9% active; activation, % at 7 µM; Kallikrein-7 (Homo sapiens), P49862; AID 652039, 2013;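 active means activation above the mean of all tested compounds plus 3 SD, computed per campaign excluding outliers beyond control limits, cut at about 13% in these data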
# Target sequence (P49862 whole entry, looked up): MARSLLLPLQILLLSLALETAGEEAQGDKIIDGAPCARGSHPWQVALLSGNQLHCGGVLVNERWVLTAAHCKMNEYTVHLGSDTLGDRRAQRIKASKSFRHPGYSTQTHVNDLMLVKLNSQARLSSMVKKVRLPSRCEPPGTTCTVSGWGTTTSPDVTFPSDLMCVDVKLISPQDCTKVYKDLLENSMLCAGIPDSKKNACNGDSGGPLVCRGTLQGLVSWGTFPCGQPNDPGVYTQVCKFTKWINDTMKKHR
# Runt-CBFb FRET: inhibitors of RUNX1 Runt–CBFb binding, primary screen, biochemical, FRET, Cerulean-Runt, Venus-CBFb, uHTS; Runt-related transcription factor 1 (Homo sapiens) + Core-binding factor subunit beta …; Cerulean-Runt/Venus-CBFb FRET ratio 530/480, 1 h; inhibition, % at 20 µM; 220,000 tested, 0.46% active;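 active means inhibition over about 50% at 20 µM in the single-dose screen, limit read from the data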;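 further: 0% = DMSO wells and 100% = excess unlabeled CBFb competitor control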
#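 Assay system: Cerulean-Runt domain fusion protein, energy donor; Signal: fluorescence energy transfer, 422 nm excitation, 530/480 nm emission; Timing: 1 h compound exposure, room temperature; Control set: unlabeled CBFb; Medium: Tris buffer pH 7.5 with salts and BSA; Compound: single test concentration of 20 µM, 1% DMSO final; Probe or stimulus: Venus-CBFb 100 nM.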
# AI-2 QS mod: Vibrio harveyi AI-2 quorum sensing modulators, primary screen, JMH597 strain, luminescence/OD600 ratio. Vibrio harveyi JMH597 AI-2 luminescence/OD600 ratio, 9 h; hits give low values; strain lacks LuxN and CqsS sensors; 0 = neutral-control median. activity change, % at 7.5 µM. 300,000 tested, 0.4% active. AID 2094, 2009; in the data active means activity change below about -75%, passing the limit was not always enough; inconclusive means no clear call, values can overlap the other calls;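 further: luminescence divided by OD600 gain over 9 h not by final OD600 alone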
# RanGTP-Impb inh: inhibitors of RanGTP-importin-beta interaction, primary screen, biochemical, FRET, CFP-Ran, YFP-importin-beta, homogeneous; inhibition, % (no concentration beside the values); 300,000 tested, 1.1% active; AID 2216, 2009; cell-free CFP-Ran/YFP-importin-beta FRET ratio; Ran GTPase (GTP-bound) - importin-beta complex;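 active means more than half of the replicate wells show a fall in the fluorescence ratio signal beyond about 16%, limit read from the data, passing the limit was not always enough; inconclusive means exactly half of the replicate wells pass the set limit; inactive means fewer than half of replicates pass the limit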;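 further: 0% = DMSO wells and 100% = Ran loaded with GDP instead of GTP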
# Runt-SMMHC FRET: inhibitors of RUNX1 Runt–CBFb-SMMHC binding, primary screen, biochemical, FRET, Cerulean-Runt, Venus-CBFb-SMMHC, uHTS; Runt-related transcription factor 1 (Homo sapiens) + Core-binding factor subunit beta …; Cerulean-Runt/Venus-CBFb-SMMHC FRET ratio 530/480, 1 h; inhibition, % at 20 µM; 220,000 tested, 0.74% active; AID 1434, 2008;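 active means mean inhibition across duplicate retests at 20 µM reaching about 50%, limit read from the data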;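 further: 0% = DMSO wells and 100% = wells with excess untagged CBFb-SMMHC; inhibitors lower the FRET ratio by blocking Runt binding to CBFb-SMMHC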
# Wee1 degr inh: Wee1 degradation inhibitors, primary screen, cell-based, HeLa, Wee1K328M-luciferase, luminescence; Wee1-like protein kinase (Homo sapiens), P30291; HeLa Luc-Wee1K328M stability; 100% = proteasome inhibitor MG132 effect; reporter increase, % at 5 µM; 220,000 tested, 1.2% active; AID 1321, 2008;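 active means activation above the mean of all tested compounds plus 3 SD, set per screening run, cut at about 8.8% in these data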;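 further: cells exposed to compound for 20 h before luminescence read; 0% = DMSO alone and 100% = MG132 at 30 µM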
# * marks the source's active call; other numbers are inactive results; ? = inconclusive; nt = not tested or not shown.
SMILES,KLK7 zymogen act,Runt-CBFb FRET,AI-2 QS mod,RanGTP-Impb inh,Runt-SMMHC FRET,Wee1 degr inh
O=C(CCc1ccccc1)c1c(O)cc(O)cc1O,-0.1,2.2,-81.1*,-1.4,2.8,nt
COC(=O)/C(C#N)=C/c1c(N2CCN(C)CC2)nc2ccccn2c1=O,0.0,nt,10.4,107.4*,nt,nt
CC(C)Cc1nnc(NC(=O)c2cc(-c3ccncc3)nc3ccccc23)s1,-1.1,-2.8,9.7,0.0,-7.2,9.2*
Cc1ccc(CNC(=O)Nc2ccc3c(c2)N(C)C(=O)CS3)cc1,0.3,-2.7,-77.6*,0.3,-3.8,-2.6
COc1ccc(N2C[C@@]3(O)CC[C@@H](O)[C@@H](OC)[C@@H]3[C@@](C)(O)[C@@H]2CC=C(C)C)cc1,0.1,nt,nt,nt,nt,nt
COC(=O)[C@]12C[C@H](CC(=O)NCCCN3CCCC3=O)C(=O)N(Cc3ccco3)C1=C[C@H](COCc1ccccc1)O[C@@H]2C,-0.5,nt,nt,nt,nt,nt
CCOC(=O)C1CCN(C(=O)c2ccc3nc(-c4ccc(OC)cc4)c(-c4ccc(OC)cc4)nc3c2)CC1,-21.0,nt,11.1,23.9*,nt,nt
COc1cc(OCc2ccccc2)c(CC(=O)O)c([N+](=O)[O-])c1,0.1,nt,nt,nt,nt,nt
O=C(N[C@H](Cc1ccccc1)C(=O)N1CCN(CC(=O)N2CCCC2)CC1)[C@H]1O[C@@H](n2ccc(=O)[nH]c2=O)[C@H](O)[C@@H]1O,-0.1,nt,nt,nt,nt,nt
O=c1c2ccccc2nc(SCc2ccc([N+](=O)[O-])cc2)n1-c1ccc(Cl)cc1,0.2,2.4,11.8,1.4,-2.3,4.1
CN1CC=C2C(C#N)=C(N)C(C#N)(C#N)[C@H](c3cccs3)[C@H]2C1,nt,36.8,9.3,54.6*,75.1*,-1.8
CCOP(=O)(OCC)C(C)(C)NC(=O)Nc1ccc(Cl)c(Cl)c1,-0.5,-1.0,18.7,5.6,-0.4,2.3
COc1ccc(CCCNC(=O)C2Cc3c(-c4ccc(NC(C)=O)cc4)ccnc3O2)cc1 (configuration not stated),0.3,nt,nt,nt,nt,nt
O=C1NCC(Nc2ccc(Br)cc2)C(=O)N1 (configuration not stated),0.3,nt,nt,nt,nt,nt
CC(=O)Nc1cc(C(=O)N2CCc3ccccc3C2)ccc1Sc1ccc(Cl)cc1,0.8,-2.6,0.3,-2.3,-1.9,9.6*
CN1CCN(C(c2ccc(Br)cc2)c2cc(Cl)c3cccnc3c2O)CC1 (configuration not stated),-0.3,nt,-141.2*,-0.8,nt,nt
CC(C)(C)NC(=O)CSc1nnc(C2CC2)n1Cc1ccccc1,-0.3,0.7,15.4,-0.2,-1.0,-0.7
CC(C)(C)c1ccc(SCCc2ccccn2)cc1,-0.4,-5.1,9.2,0.9,-3.8,-2.5
O=C(CN1CCCCCCC1)N/N=C/c1ccc(F)c(F)c1,0.3,0.0,23.3,2.6,-0.3,0.6
COC(=O)c1ccc(C(=O)N2CCCCCC2(C)C(=O)NC(C)C)cc1 (configuration not stated),0.4,nt,nt,nt,nt,nt
COc1ccc2c(CN3CCOCC3)cc(=O)oc2c1,0.9,nt,nt,nt,nt,nt
O=c1oc2ccccc2c(O)c1C=Nc1cccnc1,0.0,-0.1,3.0,-1.5,-2.8,7.2
COC(=O)C(C)NC(=O)c1ccc(C(C)(C)C)cc1 (configuration not stated),-0.4,-1.2,21.4,-0.4,4.3,1.6
COc1cccc(C(=O)Nc2nnc(-c3cccs3)o2)c1,0.1,3.5,-84.0*,0.4,-8.1,-0.5
C(=C\c1ccco1)/C=N/n1cnnc1,0.5,6.5,2.9,-3.9,-8.6,9.7*
SMILES,KLK7 zymogen act,Runt-CBFb FRET,AI-2 QS mod,RanGTP-Impb inh,Runt-SMMHC FRET,Wee1 degr inh
C[C@@H]1OC(C2CCCCC2)N(C)[C@H]2C[C@H]3c4[nH]c5c(-c6ccccc6)cccc5c4CCN3C(=O)[C@@H]12 (some centres not stated),-7.9,nt,nt,nt,nt,nt
CNc1nc(NC)c2cn[nH]c2n1,-0.1,nt,nt,nt,nt,nt
COc1ccccc1C(=O)NCc1ccccn1,-0.6,1.8,4.9,-0.2,2.9,-2.6
O=C(CSc1nnnn1Cc1ccccc1)Nc1ccccc1,-0.7,-1.2,-2.1,1.9,-2.3,9.3*
O=c1oc2ccc3ccccc3c2cc1-c1nnc(-c2ccccc2)o1,-16.9,76.1*,22.7,121.7*,38.6,-1.5
COc1ccc(-n2c(NC(=O)c3ccc(Br)o3)c(C#N)c3nc4ccccc4nc32)cc1,nt,87.7*,51.3,155.0*,43.7,-2.0
CC(=O)Nc1cc(OC(C)=O)c2nonc2c1OC(C)=O,40.0*,31.7,nt,nt,22.5,-4.6
Cc1cccn2c(=O)c3cc(C#N)c(=NC(=O)c4ccco4)n(Cc4ccco4)c3nc12,9.0,9.6,9.0,119.9*,88.1*,0.1
Cc1c(-c2ccc(Br)cc2)[n+](=O)c2c(n1[O-])CCCC2,0.2,-0.4,14.2,3.4,0.7,-1.2
CCCn1nc(NC(=O)C(C)(C)C)c2cc3cc(OC)ccc3nc21,1.4,nt,7.4,67.3*,nt,nt
CCOc1ccc(-n2c(SCC(=O)c3ccc4ccccc4c3)nnc2-c2ccc(OC)cc2)cc1,-0.5,nt,nt,nt,nt,nt
O=C(O)c1ccc(N/N=C/c2ccc(-c3ccccc3Cl)o2)cc1,-1.1,45.6,-94.8*,54.2*,81.2*,-2.4
CCOC(=O)/C(C#N)=C1/C(=O)N(Cc2ccccc2)c2ccccc21,0.5,-0.9,nt,nt,-1.3,4.1
CCn1c(C)c(C(C)=O)c(N2CCN(c3ccc(OC)cc3)CC2)nc1=S,-0.4,8.7,-5.3,83.8*,-38.7,-0.2
COC(=O)c1ccccc1NC(=O)COc1ccccc1,0.8,-1.6,-2.7,?,-4.5,13.0*
COc1ccc(C2NCCc3c2[nH]c2ccccc32)cc1CN1CCc2cc(OC)c(OC)cc2C1C (configuration not stated),nt,-2.6,11.4,-2.6,5.2,1.4
CC1CC(=O)Nc2ccccc2N1S(=O)(=O)c1cccc(Cl)c1 (configuration not stated),0.5,0.6,20.5,-1.7,0.5,-1.3
O=[N+]([O-])c1ccc2c(c1)N([O-])C1(CCCCC1)[N+]2=O,-0.2,25.8,nt,nt,72.6*,-0.3
CC1CN(CC(=O)N2CCc3[nH]c4ccccc4c3C2)CC(C)O1 (configuration not stated),7.7,-27.5,23.9,27.7*,-7.4,-0.5
O=c1oc(-c2ccccc2)cc(Cl)c1Cl,347.0*,nt,3.3,-4.5,nt,nt
S=C(Nc1ccc(N2CCOCC2)cc1)Nc1ccc2nc(-c3ccco3)c(-c3ccco3)nc2c1,0.1,-94.9,29.2,20.4*,-388.4,-3.1
